Screens as filed in PubChem BioAssay.
NR3A LBD binder: modulators (binders) of human NR3A ligand-binding domain. AID 1259313. NR3A LBD differential scanning fluorimetry, Tm shift; 0% = protein alone, 100% = glycine-bound protein. hit rate 2.5% among 340,000. Tm shift relative to glycine control, % at 25 µM;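 active = melting temperature shift of at least 10% of the positive control shift, at one fixed dose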
SKN-1 inh: C. elegans SKN-1 inhibition. C. elegans VP596 Pgst-4::GFP/RFP ratio, acrylamide-induced, 24 h. inhibition, % at 21.8 µM. hit rate 0.49% among 360,000. AID 624304;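 active = interference check ratio from 0.5 to 1.5 plus GFP to RFP signal ratio inhibition reaching or exceeding a fixed threshold, cut at about 30% in these data, passing the limit was not always enough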
ADAM17 inh: inhibitors of human ADAM17 | AID 720648 | hit rate 0.83% among 370,000 | inhibition, % at 6.95 µM | recombinant ADAM17, EDANS/DABCYL FRET peptide cleavage;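 active = inhibition above the mean of compounds lying between control limits plus 3 SD, set per campaign, cut at about 8.5% in these data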;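 note: 0% = DMSO-only wells as the low control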
ADAM10 inh: inhibitors of human ADAM10; hit rate 0.62% among 370,000; recombinant ADAM10, EDANS/DABCYL FRET peptide cleavage, 3 h; inhibition, % at 7 µM;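 active = inhibition above a per-campaign cutoff equal to the mean of compounds falling between control-based bounds plus 3 SD, cut at about 20% in these data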;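 note: 0% = DMSO wells while the 100% control is not disclosed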
Target sequence (O14672 214-748 limits assumed): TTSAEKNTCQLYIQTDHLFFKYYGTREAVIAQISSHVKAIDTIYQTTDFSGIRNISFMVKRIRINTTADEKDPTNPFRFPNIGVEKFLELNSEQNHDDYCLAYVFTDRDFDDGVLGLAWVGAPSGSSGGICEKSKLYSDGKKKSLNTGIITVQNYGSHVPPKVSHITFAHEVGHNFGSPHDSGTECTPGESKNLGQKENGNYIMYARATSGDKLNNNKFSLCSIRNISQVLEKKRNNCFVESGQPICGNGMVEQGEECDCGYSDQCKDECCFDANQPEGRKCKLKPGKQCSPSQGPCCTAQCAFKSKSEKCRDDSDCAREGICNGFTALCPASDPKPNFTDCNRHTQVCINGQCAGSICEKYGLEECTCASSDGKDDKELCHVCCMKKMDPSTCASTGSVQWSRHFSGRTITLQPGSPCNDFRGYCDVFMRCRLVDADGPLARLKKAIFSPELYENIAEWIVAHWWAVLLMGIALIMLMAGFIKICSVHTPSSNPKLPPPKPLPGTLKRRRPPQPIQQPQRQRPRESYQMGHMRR
MT1-MMP act inh: inhibitors of human MT1-MMP activation. P50281. GFP/RFP ratio change, % at 20 µM. hit rate 0.061% among 360,000. HT1080 RFP-PRO-GFP cells, GFP/RFP ratio fluorescence, overnight; percent of plate control window, DMSO zero. AID 651647;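 active = GFP/RFP ratio change of at least 30% with cell ATP level not reduced by more than half and red fluorescence within 50% of control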
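Material – HT1080 RFP-PRO-GFP cells · Control set – DMSO wells and RFP-L50D-GFP cells · Incubation – overnight cell settling, then overnight compound exposure, 37 °C, 5% CO2 · Compound dosing – single-point 20 µM compound, 1% DMSO · Read-out – GFP/RFP fluorescence ratio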
MPTP inh: inhibitors of mitochondrial permeability transition pore; isolated mouse mitochondria, Ca2+ swelling absorbance, 30 min; inhibition, % at 10 µM; hit rate 1.4% among 360,000;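 active = inhibition of 50% or more, scaled per plate between neutral and stimulator controls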;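 note: 0% = DMSO wells given calcium and 100% = 1 mM EGTA wells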
ADAM10 confirm: confirmation of inhibitors of human ADAM10. hit rate 1% among 2,100. ADAM10 QFRET peptide cleavage, EDANS fluorescence. AID 743208. shares compounds with ADAM10 inh. inhibition, % at 6.95 µM;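 active = inhibition above about 20% chosen separately for each screening run, limit read from the data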;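 note: 0% = DMSO wells and 100% = marimastat wells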
ADAM17 ctr: counter-screen for ADAM10 exosite inhibitors: inhibitors of human ADAM17 | hit rate 0.5% among 2,100 | ADAM17 QFRET peptide cleavage, EDANS fluorescence | shares compounds with ADAM10 inh | inhibition, % at 6.95 µM;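 active = mean triplicate inhibition above the solvent-only control wells' mean plus 3 SD, cut at about 12% in these data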;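 note: 0% = DMSO wells and 100% = marimastat wells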
Numbers without * were called inactive; x = no result shown. Compounds with a hit are over-represented: about 4.7% of the library has one in this group of screens.

SMILES | NR3A LBD binder | SKN-1 inh | ADAM17 inh | ADAM10 inh | MT1-MMP act inh | MPTP inh | ADAM10 confirm | ADAM17 ctr
CC(C)C[C@H](NC(=O)c1[nH]cnc1C(=O)N[C@@H](Cc1ccccc1)C(=O)OC(C)(C)C)C(=O)OC(C)(C)C | -11 | 23 | -2 | 7 | -37 | -1 | x | x
Cc1ccc(Cl)cc1N1CCN(Cc2cc(=O)n3ccsc3n2)CC1 | 1 | -1 | -14 | -31 | -10 | -6 | x | x
O=C(Nc1ccccc1C(F)(F)F)c1ccc(F)c(S(=O)(=O)N2CCOCC2)c1 | -3 | 8 | 4 | 22* | 0 | 2 | 3 | 0
CCc1nc2c(OCCC3CCCCC3)cccn2c1N(C)C(=O)CC(C)C | x | 14 | -4 | -11 | -14 | -2 | x | x
COc1ccc(NS(=O)(=O)c2ccc(-c3coc(C)n3)cc2)cc1 | 3 | -3 | -4 | 2 | 6 | 1 | x | x
COc1ccc(-c2nn(-c3ccccc3)cc2CNC(=O)c2cccc([N+](=O)[O-])c2)cc1 | -2 | 7 | 8 | 21* | 2 | 8 | 4 | 1
CCOC(=O)c1sc(N)nc1-c1ccccc1 | -1 | -3 | -1 | -9 | -1 | 0 | x | x
NS(=O)(=O)c1ccc(CCNC(=O)c2cc(-c3cc(Cl)ccc3O)n[nH]2)cc1 | 25* | -3 | 2 | 23* | 2 | 7 | 2 | 2
Cc1cc(S(=O)(=O)N(Cc2ccc(C(C)C)cc2)CC2CCCO2)ccc1-n1cnnn1 (configuration not stated) | -2 | 6 | 5 | 24* | -3 | 2 | 5 | 1
O=C(CC1SC(=Nc2ccccc2)N(Cc2ccccn2)C1=O)Nc1ccc(Br)cc1 (configuration not stated) | 12* | 13 | 7 | 22* | -8 | 4 | 11 | 4
CC(=O)Nc1ccc(N2Cc3ccccc3C2)cc1 | 0 | 5 | 0 | 10 | -6 | 2 | x | x
CC1CC(C)CN(Cc2nc(N)nc(Nc3ccccc3)n2)C1 (configuration not stated) | 0 | 0 | -2 | -5 | 1 | -7 | x | x
Cc1ccc(NCC(=O)N=Nc2c(O)n(C)c3ccccc23)cc1 | 2 | -2 | 2 | 0 | -1 | -1 | x | x
COc1ccc(OC(F)(F)F)cc1CC1(C)C(=O)Nc2ccc(-c3ccsc3)cc21 (configuration not stated) | x | 14 | 9 | 26* | -13 | -1 | 11 | 3
C#CCOCCOCCOCCNc1nc(N2CCN(C(=O)CCCCCCCCCCNC(=O)[C@@H](CCSC)n3cc(CCO)nn3)CC2)nc(N2CCN(C(=O)CCCCCCCCCCNC(=O)[C@@H]([C@H](C)O)n3cc(C)nn3)CC2)n1 | 0 | -10 | 5 | 20* | 24 | -3 | 2 | 0
O=C(CN1C(=O)C2C3C=CC(C3)C2C1=O)OCC(=O)c1ccc(Br)cc1 (configuration not stated) | 2 | 4 | 3 | 3 | 1 | -1 | x | x
COc1ccc(-c2nn(-c3ccccc3)cc2C(=O)Nc2cccc(S(=O)(=O)NC3=NCCC3)c2)cc1 | 6 | 15 | 2 | 24* | -2 | 1 | 7 | 1
Cc1ccccc1-n1c(Cn2c(=O)sc3ccccc32)nnc1SC(C)C | 0 | 7 | -1 | 78* | -4 | 0 | -1 | 0
Cc1ccc(NC(CC(=O)c2ccccc2)C(=O)O)cc1Cl (configuration not stated) | -5 | 12 | -9 | -11 | -6 | 2 | x | x
CCc1ccc(N2CN(CCc3ccccc3)CNC2=S)cc1 | 1 | 5 | -8 | -13 | 1 | -1 | x | x
N#C/C(=C(/O)c1ccc(Br)s1)c1nc2ccccc2[nH]1 | -1 | -1 | -4 | -8 | -5 | 3 | x | x
CC(O)(c1cccc(F)c1)c1nc(-c2csc3ccccc23)cs1 (configuration not stated) | x | 32 | 6 | 23* | -1 | 2 | 8 | 3
O=C(Nc1cc(Cl)ccc1O)c1cc2n(n1)C(C(F)(F)F)CC(c1ccc3c(c1)OCO3)N2 (configuration not stated) | 23* | 9 | 8 | 29* | -12 | 2 | 6 | 2
Cc1ccc(S(=O)(=O)Nn2c(O)c(C=C3N=c4ccccc4=N3)sc2=S)cc1 | 7 | 4 | -9 | -11 | 8 | 5 | x | x
COc1ccc(NC(=O)c2cc(-c3cc(F)ccc3OC)n[nH]2)c(OC)c1 | x | 9 | 1 | 7 | -5 | 0 | x | x
SMILES | NR3A LBD binder | SKN-1 inh | ADAM17 inh | ADAM10 inh | MT1-MMP act inh | MPTP inh | ADAM10 confirm | ADAM17 ctr
Cc1cc(Cl)ccc1NS(=O)(=O)c1c(C)[nH]c(=O)[nH]c1=O | 0 | 11 | -8 | 5 | -3 | 0 | x | x
O=C(NCCN1CCC(n2c(=O)[nH]c3ccccc32)CC1)c1ccc(Cl)c(Cl)c1 | x | 15 | -1 | 1 | 8 | 1 | x | x
CSCCC(NC(=O)c1ccccc1)C(=O)OCC(=O)Nc1ccc(C)c(Cl)c1 (configuration not stated) | 1 | -9 | 4 | 32* | -1 | 18 | 6 | 1
Cn1c(=O)c2c(ncn2CC(=O)Nc2nnc(Cc3ccccc3)s2)n(C)c1=O | 0 | 6 | 0 | 7 | 11 | -1 | x | x
COc1ccc(CC(=O)N(C)CC(=O)Nc2ccccc2Cl)cc1S(=O)(=O)N1CCOCC1 | -3 | -4 | -3 | -15 | -1 | -1 | x | x
Fc1ccc(CNCc2ccco2)cc1 | 3 | -4 | 8 | 20* | 5 | 0 | -1 | 0
Cc1ccc(Nc2c(-c3ccccc3O)nc3ncccn23)cc1 | -6 | -11 | 2 | 13 | 9 | 8 | x | x
COc1ccc(CCn2c(-c3ccc(C(C)(C)C)cc3)n[nH]c2=S)cc1OC | -2 | -1 | 2 | 24* | 2 | 0 | 0 | 0
CCc1nc(NCc2ccc3c(c2)OCO3)c2oc3ccccc3c2n1 | -10 | -1 | 8 | 28* | 1 | 31 | 6 | 2
Cc1cccc(OCc2n[nH]c(=S)n2C2CCCCC2)c1 | 4 | 12 | 6 | 21* | 1 | 3 | 0 | 0
N#Cc1nc(-c2ccc(F)cc2)oc1N1CCN(C(=O)c2ccco2)CC1 | -2 | -8 | -4 | -34 | 4 | 0 | x | x
